In ChEMBL document CHEMBL3813637, “Synthesis and Antiproliferative and Metabolic Evaluations of Novel Securinine Derivatives” (ACS Med Chem Lett, 2016):

How the values were obtained:
[1] = Metabolic stability in mouse liver microsomes at 2 uM after 1 hr by ZQ-LC-MS analysis; assay type: ADME
Plasma [2] = test: Metabolic stability in mouse plasma at 5 uM after 2 hrs by ZQ-LC-MS analysis; assay type: ADME, cell-free
In short: (§1)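 Compounds were incubated in rat, mouse and human plasma for 120 min at 37 °C. The result is reported as the percentage of parent compound remaining.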

[3] = Antiproliferative activity against human HCT116 cells assessed as reduction in cell viability at 1 uM after 72 hrs by ATPlite assay; assay type: functional; conditions: HCT-116, 72 h, read-out: GI
In short: (§2)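 HCT-116 human colon cancer cells exposed to compound for 72 h at 20, 10 or 1 μM. Growth inhibition is expressed as percentage relative to nontreated cells.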

Liver microsome [4] = test: Metabolic stability in rat liver microsomes at 2 uM after 1 hr by ZQ-LC-MS analysis; assay type: ADME
[5] = Antiproliferative activity against human HL60 cells assessed as reduction in cell viability after 72 hrs by ATPlite assay; assay type: functional, cell-based; conditions: HL-60, 72 h
In short: (§3)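 IC50 determined in human cancer cell lines (HCT-116, A-375 melanoma, HL-60, A-549). Camptothecin and etoposide served as reference compounds.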

[6] = Antiproliferative activity against human HCT116 cells assessed as reduction in cell viability after 72 hrs by ATPlite assay; assay type: functional, cell-based; conditions: HCT-116, 72 h; in short: as §3
Plasma [7] = test: Metabolic stability in rat plasma at 5 uM after 2 hrs by ZQ-LC-MS analysis; assay type: ADME, cell-free; in short: as §1
[8] = Antiproliferative activity against human HCT116 cells assessed as reduction in cell viability at 20 uM after 72 hrs by ATPlite assay; assay type: functional; conditions: HCT-116, 72 h, read-out: GI; in short: as §2
Plasma [9] = test: Metabolic stability in human plasma at 5 uM after 2 hrs by ZQ-LC-MS analysis; assay type: ADME, cell-free; in short: as §1
Liver microsome [10] = test: Metabolic stability in human liver microsomes at 2 uM after 1 hr by ZQ-LC-MS analysis; assay type: ADME
[11] = Antiproliferative activity against human HCT116 cells assessed as reduction in cell viability at 10 uM after 72 hrs by ATPlite assay; assay type: functional; conditions: HCT-116, 72 h, read-out: GI; in short: as §2
A549 = test: Antiproliferative activity against human A549 cells assessed as reduction in cell viability after 72 hrs by ATPlite assay; assay type: functional, cell-based; conditions: A549, 72 h
In short: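 IC50 values were determined on a panel of four human cancer lines (HCT-116, A-549, HL-60, A-375), with camptothecin and etoposide as reference compounds.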

A-375 = test: Antiproliferative activity against human A375 cells assessed as reduction in cell viability after 72 hrs by ATPlite assay; assay type: functional, cell-based; conditions: A-375, 72 h; in short: as §3

| SMILES | Stability [1] | Stability (Plasma [2]) | inhibition of growth at 1 µM [3] | Stability (Liver microsome [4]) | IC50 [5] | IC50 [6] | Stability (Plasma [7]) | inhibition of growth at 20 µM [8] | Stability (Plasma [9]) | Stability (Liver microsome [10]) | inhibition of growth at 10 µM [11] | IC50 (A549) | IC50 (A-375) |
| --- | --- | --- | --- | --- | --- | --- | --- | --- | --- | --- | --- | --- | --- |
| O=C1C=C2C=C[C@@H]3C[C@@]2(O1)[C@H]1CCCCN31 [SECURININE] | Unstable | Stable | 7.6% | Unstable | > 10 µM | > 10 µM | Stable | 90.7% | Stable | Stable | 50.6% | > 10 µM | – |
| O=C1C=C2C(C#CCCCCl)=C[C@@H]3C[C@@]2(O1)[C@H]1CCCCN31 | Unstable | – | 6.1% | Unstable | – | – | – | 99.2% | – | Unstable | 97.8% | – | – |
| O=C1C=C2C(C#Cc3ccccc3)=C[C@@H]3C[C@@]2(O1)[C@H]1CCCCN31 | Unstable | Unstable | 91.9% | Unstable | – | – | Unstable | 100% | Unstable | Unstable | 100% | – | – |
| CN(C)c1ccc(C2=C[C@@H]3C[C@@]4(OC(=O)C=C24)[C@H]2CCCCN32)cc1 | Unstable | Stable | -1.4% | Unstable | – | – | Stable | 19.3% | Stable | Unstable | 5.6% | – | – |
| COc1ccc(C#CC2=C[C@@H]3C[C@@]4(OC(=O)C=C24)[C@H]2CCCCN32)cc1 | – | Unstable | 98.3% | – | 0.66 µM | 0.34 µM | Unstable | 100% | Unstable | – | 100% | 0.29 µM | 0.06 µM |
| CN(C)c1ccc(C#CC2=C[C@@H]3C[C@@]4(OC(=O)C=C24)[C@H]2CCCCN32)cc1 | Unstable | Unstable | 99.7% | Unstable | 0.42 µM | 0.42 µM | Unstable | 100% | Unstable | Unstable | 100% | 0.6 µM | 0.17 µM |
